Hits are enriched below; roughly 3.7% of the tested compounds scored in any of these assays.
KCNQ1 act: potentiators or activators of KCNQ1 channel, primary screen, cell-based, thallium flux, high-throughput. B-score at 10 µM. CHO-K1 KCNQ1, thallium flux FluxOR fluorescence; stronger effect = higher value. hit rate 0.35% among 310,000;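 active means fluorescence ratio B-score, a plate-corrected score, at least three library SD, with initial intensity B-score within 5 SD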
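Assay system: CHO-K1 cells stably expressing KCNQ1. Medium: assay buffer for compound exposure, DMSO matched across wells. Timing: 37 °C overnight plating, 90-min dark dye load, 20-min compound pretreatment. Signal: kinetic FluxOR fluorescence, 10 s baseline plus 110 s post-stimulus.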
Kir21 block: inhibitors of mouse Kir2.1 inward-rectifier potassium channel; Inward rectifier potassium channel 2 (Mus musculus), P35561; HEK293-Kir2.1, FluxOR thallium flux fluorescence; stronger effect = lower value; B-score at 10 µM; hit rate 0.85% among 310,000;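 active means fluorescence ratio B-score at or below minus 3 SD of library scores, with starting-brightness B-score within 2 SD, cut at about -4.2 in these data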;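 further: channel flux triggered by added potassium and thallium sulfate stimulus; B-score of peak minus minimum fluorescence over baseline after thallium stimulus; more negative B-score means stronger Kir2.1 block with less thallium influx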
KCNK3 block: human KCNK3 channel inhibitors, primary screen, CHO cells, FluxOR thallium flux, B-score; B-score at 10 µM; Potassium channel subfamily K member 3 (Homo sapiens), O14649; AID 602410, 2012; hit rate 0.84% among 340,000; FluxOR fluorescence; stronger effect = lower value;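 active means B-score under library mean minus 4 SD, starting fluorescence ratio at most library mean plus 5 SD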;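 further: more negative B-score means stronger inhibition of thallium flux through KCNK3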
KCNQ1 inh: inhibitors of human KCNQ1 channel, primary screen, cell-based, thallium flux, high-throughput; CHO-K1 KCNQ1, FluxOR thallium flux fluorescence; stronger effect = higher value; hit rate 1.3% among 310,000; Potassium voltage-gated channel subfamily KQT member 1 (Homo sapiens), P51787; B-score at 10 µM;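 active means compounds whose thallium flux B-score, printed positive for inhibition, exceeds three library SD while starting fluorescence stays within three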;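 further: channel opened by potassium depolarization with thallium stimulus after 20 min compound exposure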
KCNK9 inh: KCNK9 potassium channel inhibitors, primary screen, HEK293 cells, thallium flux; hit rate 1.2% among 310,000; FluxOR thallium flux fluorescence; stronger effect = lower value; B-score at 10 µM; AID 488922, 2010; Potassium channel subfamily K member 9 (Homo sapiens), Q9NPC2;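 active means ratio B-score over 3 SD below the library mean, with starting fluorescence within 5 SD of its mean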;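 further: negative B-score means less thallium flux so channel inhibition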
Target sequence (Q9NPC2 whole entry, looked up): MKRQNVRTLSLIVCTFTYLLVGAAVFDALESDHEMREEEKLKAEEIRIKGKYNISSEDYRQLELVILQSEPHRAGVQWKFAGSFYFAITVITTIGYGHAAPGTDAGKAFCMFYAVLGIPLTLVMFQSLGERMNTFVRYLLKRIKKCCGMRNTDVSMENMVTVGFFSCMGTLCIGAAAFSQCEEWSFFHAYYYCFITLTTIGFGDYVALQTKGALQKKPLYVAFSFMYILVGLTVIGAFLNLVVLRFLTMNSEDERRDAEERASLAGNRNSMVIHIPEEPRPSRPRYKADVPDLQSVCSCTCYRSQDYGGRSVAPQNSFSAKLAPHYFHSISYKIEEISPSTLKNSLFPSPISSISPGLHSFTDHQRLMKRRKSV
hERG rescue: hERG rescue from dofetilide block, primary screen, cell-based, CHO-hERG, FluxOR thallium flux, dofetilide IC70; hit rate 0.51% among 310,000; AID 1511, 2009; Voltage-gated inwardly rectifying potassium channel KCNH2 (Homo sapiens), Q12809; dofetilide IC70 present; activation (rescue from dofetilide block), less the hit threshold, % at 10 µM;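 active means activation above the mean of controls blocked by dofetilide plus 5 SD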;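 further: thallium influx through hERG after potassium depolarization seen as dye fluorescence rise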
Numbers without * were called inactive; i = inactive; x = no result given.

SMILES | KCNQ1 act | Kir21 block | KCNK3 block | KCNQ1 inh | KCNK9 inh | hERG rescue
CCC(NC(=S)NC1CCCCC1)c1ccc(C)cc1 (configuration not stated) | i | -2.9 | i | i | i | -2
O=C(NC1CCCC1)c1ccc(Br)o1 | i | -0.51 | i | i | i | 4.6*
CNC(=S)Nc1sc2c(c1C(=O)OC)CCC2 | 16* | 0.15 | i | i | i | 11*
CSc1ccc(C(=O)C2CCCN(S(=O)(=O)c3c(C)noc3C)C2)cc1 (configuration not stated) | i | 1.6 | i | i | i | -8
Oc1cccc(Nc2nc(-c3ccccc3)nc3ccccc23)c1 | i | 1 | i | i | i | -3
Oc1c(Br)cc(Br)cc1C=Nc1cccc2ncccc12 | 13* | 1.1 | i | i | i | 4.8*
CCOC(=O)NC(=S)Nc1ccc(C(C)(C)C)cc1Br | 22* | -0.77 | i | i | i | 11*
OCC1(Cc2ccccc2)CCCN(Cc2cn[nH]c2-c2ccccc2)C1 (configuration not stated) | i | -1.2 | i | i | i | -5
CCOc1cc(CNCCO)cc(Br)c1OCc1ccccc1Cl | i | -9* | i | i | i | -9
C/C(N)=C(/C#N)C(=O)COC(=O)C1CCC(C(C)(C)C)CC1 (configuration not stated) | i | -11* | i | i | i | 0
COCCN(CCOC)S(=O)(=O)c1ccc(C(=O)Nc2c(C)n(C)n(-c3ccccc3)c2=O)cc1 | i | 2.2 | i | i | i | -5
COc1ccc(S(=O)(=O)N2CCNCC2)cc1 | i | 0.54 | i | i | i | 6.5*
CN1/C(=C\C(=S)Nc2ccccc2)C(C)(C)c2ccccc21 | i | -1.9 | i | i | -6.9* | -4
CC1=CC(=O)N(c2cccc(C(F)(F)F)c2)C1c1ccc(Cl)cc1 (configuration not stated) | i | -1.8 | i | i | -7.7* | -12
CC(=O)Nc1ccc(NC(=O)C(C)OC(=O)c2cccc(S(=O)(=O)N3CCCC3)c2)cc1 (configuration not stated) | i | -0.28 | i | i | i | -15
CSC1=NSC2=NC(=O)/C(=C/c3coc4ccc(O)cc4c3=O)C(=N)N12 | i | -15 | i | 9* | i | -47
CC(C)(C)OC(=O)N1CCC[C@H]1c1nnc(SCc2cccc(Cl)c2)o1 | i | -8.6* | i | i | i | -5
Cn1c(SCc2cccc(C#N)c2)nc2ccccc2c1=O | i | -0.88 | i | i | -7* | -2
CCOC(=O)C1=NN(c2ccc(Cl)cc2)C(c2ccccc2)CC1=O (configuration not stated) | i | 0.54 | i | i | i | -13
CCCc1c(C)nc2ccc(OC)cc2c1SCCC(=O)O | i | 0.94 | i | i | i | -12
COc1ccc(CNC(=O)C(=O)NCC2OCCN2S(=O)(=O)c2ccc(OC)cc2)cc1 (configuration not stated) | i | 0.17 | i | i | i | -14
CC(C)c1cc(C(N)=O)c(NC(=O)c2cccc(COc3ccc(Cl)cc3)c2)s1 | i | 0.7 | i | i | i | -9
CCc1ccc(CNCCSc2nnnn2C)cc1 | i | 0.69 | i | i | i | -4
CN(C)CCOc1ccc2ccccc2c1 | i | 0.59 | i | i | i | -2
COc1cccc(-c2nc(NC(C)C)c3ccccc3n2)c1O | i | 2.1 | i | i | i | -13
SMILES | KCNQ1 act | Kir21 block | KCNK3 block | KCNQ1 inh | KCNK9 inh | hERG rescue
O=C(C/C=N\OCc1ccc(Cl)cc1Cl)Nc1ccccc1 | i | 0.72 | i | i | i | -12
O=C(O)CCCn1cc(NC(=O)c2sc3ccccc3c2Cl)cn1 | i | 1.3 | i | i | i | -5
CCN(c1cccc2ccccc12)S(=O)(=O)c1ccc(Cl)nc1 | i | -1.9 | i | i | i | -5
O=C1C(Cl)=C(NCc2cccnc2)C(=O)c2ccccc21 | i | -0.84 | i | 9* | i | -17
O=[N+]([O-])c1ccc(N2CCN(c3cccc(Cl)c3)CC2)nc1 | i | 0.69 | i | i | -6.6* | -3
Cc1cccc(/C=C2/S/C(=N/N=C3\CC4CCC3(C)C4(C)C)NC2=O)c1 (configuration not stated) | 18* | 0.73 | i | i | i | 14*
COc1ccc2sc(C)[n+](C)c2c1 | i | 0.02 | i | i | i | 4.6*
O=C(O)CSc1nnc(SCc2cccc3ccccc23)s1 | i | 0.44 | i | i | i | -13
COc1ccc(C(=O)C2CCCN(C(=O)c3cccnc3SC)C2)c(C)c1 (configuration not stated) | i | 0.18 | i | i | i | -16
COC(=O)c1sc(S(=O)(=O)NC(Cc2ccccc2)C(=O)O)c(C(=O)OC)c1C (configuration not stated) | x | x | i | x | x | x
O=C(CCn1c(=O)c2sccc2n(CC(=O)OCc2ccccc2)c1=O)NCc1ccccc1 | i | 1.6 | i | i | i | 5.2*
CC(C)(C)C(=O)Nc1ccc(Cc2ccncc2)cc1 | i | 0.33 | i | i | i | -2
CCOC(=O)C1=C(O)c2ccccc2C(=O)/C1=C\c1ccc(CC)cc1 | 8* | -3 | i | i | i | 2
Cc1cccc(OCC(O)Cn2c(=N)n(CCN3CCCCC3)c3ccccc32)c1 (configuration not stated) | i | -4.2* | i | i | i | -22
Cc1cc(C)n(C(C[N+](=O)[O-])c2ccc(Cl)cc2)n1 (configuration not stated) | i | -5.2* | i | i | i | -14
COc1ccc(NC(=S)NC(NC(=O)c2cccc3ccccc23)C(Cl)(Cl)Cl)c([N+](=O)[O-])c1 (configuration not stated) | i | 0.17 | i | i | -6.9* | -2
Cc1cccc2sc(NC(=O)c3ccc(OCC4CCCO4)cc3)nc12 (configuration not stated) | i | 0.25 | i | i | i | 6.5*
COc1ccccc1/C=C/C(=O)c1cc(Br)ccc1OC(=O)c1ccco1 | i | 0.29 | i | i | i | 5.0*
CCC1c2ccc(C)n2CCN1C(=O)Nc1ccccc1C(=O)OC (configuration not stated) | i | 1.4 | i | i | -7* | -8
